Active and inactive are the calls of the source. No cut-off for these calls is given here.

Holding throughout (type): cell-based
Data set [1] concerns the target T1, Oxysterols receptor LXR-alpha (Homo sapiens) (UniProt Q13133).
T1 sequence (whole entry): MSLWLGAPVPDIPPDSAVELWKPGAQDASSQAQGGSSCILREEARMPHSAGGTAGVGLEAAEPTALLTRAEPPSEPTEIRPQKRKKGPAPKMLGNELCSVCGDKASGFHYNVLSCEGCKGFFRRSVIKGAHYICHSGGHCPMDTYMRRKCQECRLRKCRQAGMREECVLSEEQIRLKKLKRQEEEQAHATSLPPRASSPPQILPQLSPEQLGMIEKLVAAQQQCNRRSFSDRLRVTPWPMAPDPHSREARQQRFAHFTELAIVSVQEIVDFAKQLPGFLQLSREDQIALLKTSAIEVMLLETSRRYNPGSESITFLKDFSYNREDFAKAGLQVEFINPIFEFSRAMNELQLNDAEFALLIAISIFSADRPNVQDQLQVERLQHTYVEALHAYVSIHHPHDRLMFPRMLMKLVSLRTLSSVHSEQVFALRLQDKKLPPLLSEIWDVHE
The data set can be described thus: Transactivation of human Gal4-fused LXRalpha LBD expressed in HEK293T cells at 30 uM after 12 to 14 hrs by dual-glo luciferase assay. The gist of the method:
(§1)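 Single-concentration selectivity profiling in Gal4-hybrid reporter gene assays in HEK293T cells. Each nuclear receptor construct (RAR, PPAR, LXR, FXR, CAR, VDR, PXR, RXR) was tested at 30 μM.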

Another data set concerns HepG2. Put plainly: Cytotoxicity against human HepG2 cells assessed as reduction in cell viability up to 100 uM after 48 hrs by WST1 assay. The settings on record: hepg2, 48 h.
Data set [2] addresses T2, Retinoic acid receptor beta (Homo sapiens) (UniProt P10826).
T2 sequence (whole entry): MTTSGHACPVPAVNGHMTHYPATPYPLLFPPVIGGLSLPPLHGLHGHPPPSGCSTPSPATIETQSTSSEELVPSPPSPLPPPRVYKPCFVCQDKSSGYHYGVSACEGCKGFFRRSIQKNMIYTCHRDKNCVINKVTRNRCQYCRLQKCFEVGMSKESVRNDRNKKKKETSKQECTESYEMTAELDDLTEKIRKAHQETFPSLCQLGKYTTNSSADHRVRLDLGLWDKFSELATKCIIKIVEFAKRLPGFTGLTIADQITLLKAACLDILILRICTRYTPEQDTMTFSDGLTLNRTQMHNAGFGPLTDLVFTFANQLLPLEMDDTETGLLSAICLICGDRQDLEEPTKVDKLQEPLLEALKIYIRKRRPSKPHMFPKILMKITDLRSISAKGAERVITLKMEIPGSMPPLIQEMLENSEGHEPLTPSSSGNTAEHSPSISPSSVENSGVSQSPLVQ
Put plainly: Transactivation of human Gal4-fused RARbeta LBD expressed in HEK293T cells at 30 uM after 12 to 14 hrs by dual-glo luciferase assay. The method in brief: as §1

Take `CC1=C2[C@H](/C=C(\C)C(=O)O)CC[C@@H](C)[C@H]2CC1` [VALERENIC ACID]: the outcome in data set [1] and in data set [2] was inactive. In the data set with HepG2, the Activity result is reported as “Non-Toxic”.

(Values after ChEMBL document CHEMBL4145619, “Computer-Assisted Discovery of Retinoid X Receptor Modulating Natural Products and Isofunctional Mimetics” (J Med Chem, 2018).)
